Sampled rows, rich in hits. Any-hit rate of the full collection: about 2.1%.
UCH37 DUB inh = human UCH37 deubiquitinating enzyme inhibition | Q9Y5K5 | purified proteasome/UCH37, Ub-AMC cleavage fluorescence | 330,000 compounds, 0.33% hits | inhibition, % (concentration not given with the values) | AID 588478;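 active = mean inhibition over replicate wells above about 20%, limit read from the data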;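 note: 0% = compound-free wells with enzyme and 100% = wells lacking proteasome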
Target sequence (Q9Y5K5 whole entry, looked up): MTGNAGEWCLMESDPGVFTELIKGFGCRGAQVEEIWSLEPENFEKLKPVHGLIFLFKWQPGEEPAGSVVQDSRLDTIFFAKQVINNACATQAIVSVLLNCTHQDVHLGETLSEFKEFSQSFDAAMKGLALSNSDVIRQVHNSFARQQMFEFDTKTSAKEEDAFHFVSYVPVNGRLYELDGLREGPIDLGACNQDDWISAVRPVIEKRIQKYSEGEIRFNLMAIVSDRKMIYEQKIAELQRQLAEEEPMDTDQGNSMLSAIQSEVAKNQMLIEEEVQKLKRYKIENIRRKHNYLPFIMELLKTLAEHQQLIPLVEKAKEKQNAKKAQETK
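assay system = human UCH37 enzyme supplied as purified proteasome complex | amount = proteasome at 0.15 nM in the dispensed enzyme solution | schedule = 30 min compound-proteasome preincubation then 25 min substrate reaction, room temperature | measured by = fluorescence, ex 355 nm, em 460 nm | benchmarks = no-proteasome wells (full inhibition) and compound-free wells (no inhibition)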
aDG glyco up = increases alpha dystroglycan glycosylation; Pro5-aDG cells, alpha-DG glycosylation AlphaScreen (IIH6); 0% Pro5, 100% B10-LARGE cell signal; activation, % at 10 µM; 360,000 compounds, 0.22% hits; AID 624168;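 active = activation of at least 8% versus controls, or a plate z-score of at least 8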;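 note: Pro5 are CHO cells carrying HIG-tagged alpha-DG that lacks glycosylation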
H9c2 protect = myocardial damage modulation in H9c2 cells | H9c2 cardiomyocytes, H2O2 injury protection, ATPLite, 2 h | protection from H2O2 cell death, % at 20 µM | 360,000 compounds, 0.63% hits;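 active = compounds giving at least 50% protection of heart cells from peroxide-induced death in the single-dose screen, raw or plate-pattern-corrected value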;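 note: 0% = DMSO wells with peroxide and 100% = DMSO wells without peroxide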
HKDC1 inh = HKDC1 (human) hexokinase inhibition; 340,000 compounds, 0.16% hits; recombinant HKDC1, G6PDH/diaphorase resazurin coupled fluorescence; Q2TB90; inhibition, % at 20 µM;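 active = inhibition above about 35% when tested at 20 µM, limit read from the data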;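 note: plate controls were DMSO wells with enzyme for no effect and DMSO wells lacking enzyme for full effect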
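Test system: recombinant HKDC1 (HK5) hexokinase enzyme, produced in-house / Doses: 20 µM test compound, 1% DMSO / Timing: 90 min, room temperature / Detection: G6PDH/diaphorase-coupled fluorescence, 1 mM NADP, 100 µM resazurin, 525/613 nm / Control set: DMSO wells with and without enzyme mix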
PfG6PD inh = PfG6PD (Plasmodium falciparum) enzyme inhibition. PfGluPho enzyme, NADPH resazurin-diaphorase fluorescence. inhibition, % at 20 µM. 350,000 compounds, 0.78% hits. AID 504690;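 active = inhibition reaching at least a set limit at 20 µM in the primary screen, cut at about 59% in these data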;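 note: 0% = DMSO wells with substrate and 100% = DMSO wells lacking glucose-6-phosphate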
Beta2AR agonist = agonists of human beta-2 adrenergic receptor inducing internalization; P07550; Am2.2-beta2AR cells, FAP receptor internalization, flow cytometry; response, % (no concentration beside the values); 340,000 compounds, 0.43% hits; AID 504454;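 active = response above a set limit, near 3 SD of response in nonfluorescent compounds, cut at about 42% in these data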
An asterisk follows results filed as active.

CC12CCC(C(=O)N(CSC(=S)N/N=C\c3ccccc3O)C1=O)C2(C)C (stereo not given) was read as aDG glyco up 0, H9c2 protect 52*, HKDC1 inh -26, PfG6PD inh -31 and Beta2AR agonist 4.
CNC(=O)c1nnsc1S(=O)c1ccc(Cl)cc1 (stereo not given) was read as UCH37 DUB inh 4, aDG glyco up -1, H9c2 protect -18, HKDC1 inh -2, PfG6PD inh 32 and Beta2AR agonist 2.
`O=C1C(Cl)=C(NCCN2CCCCC2)C(=O)c2ccccc21` gave UCH37 DUB inh 41*, aDG glyco up -1, H9c2 protect -35, HKDC1 inh 2, PfG6PD inh -59 and Beta2AR agonist 18.
For CCCNC(=O)NS(=O)(=O)c1ccc(Cl)cc1 the results were UCH37 DUB inh 5, aDG glyco up 1, H9c2 protect 14, HKDC1 inh 3, PfG6PD inh -4 and Beta2AR agonist 1.
CCOc1ccc(OCC)c(NC(=O)C2CCN(c3nn4c(=O)cc(C)nc4s3)CC2)c1 was read as UCH37 DUB inh 23*, aDG glyco up 0, H9c2 protect 8, HKDC1 inh -5, PfG6PD inh -10 and Beta2AR agonist 3.
Screening Cc1cc(C2CCCCC2)n(O)c(=O)c1 returned UCH37 DUB inh 0, aDG glyco up 0, H9c2 protect 69*, HKDC1 inh -4, PfG6PD inh -22 and Beta2AR agonist 19.
Screening COCCn1nnnc1C(C(C)C)N(Cc1cccnc1)Cc1cc2cc(OC)ccc2[nH]c1=O (stereo not given) returned UCH37 DUB inh -32, aDG glyco up 0, H9c2 protect 61*, HKDC1 inh -3, PfG6PD inh -15 and Beta2AR agonist 0.
`O=C(Cc1n[nH]c(=O)c2ccccc12)OCC(=O)c1ccc(F)c(F)c1` gave UCH37 DUB inh 4, aDG glyco up 0, H9c2 protect 27, HKDC1 inh -3, PfG6PD inh -8 and Beta2AR agonist -8.
COc1ccccc1N(Cc1ccccc1)S(=O)(=O)c1cccc(C(=O)NC2CC(C)(C)NC(C)(C)C2)c1 was read as UCH37 DUB inh 3, aDG glyco up 9.1*, H9c2 protect -16, HKDC1 inh -4, PfG6PD inh 10 and Beta2AR agonist 21.
`CC(=NOCC(=O)Nc1ccccc1C(=O)O)c1cccs1` gave UCH37 DUB inh 4.
Screening Cn1c(=O)c2c(nc(Br)n2Cc2ccc3ccccc3c2)n(C)c1=O returned UCH37 DUB inh 8, aDG glyco up 0, H9c2 protect 87*, HKDC1 inh -2, PfG6PD inh 2 and Beta2AR agonist 1.
Screening O=C(O)CCC(=NNc1ccc([N+](=O)[O-])cc1S(=O)(=O)N1CCOCC1)c1cccs1 returned UCH37 DUB inh 8.
`CC(C)(C)C(=O)ON=C(N)COc1cccc(Cl)c1` gave UCH37 DUB inh 4.
Screening N#CCCSc1ccccc1NC(=O)c1cc(=O)c2ccccc2o1 returned UCH37 DUB inh 2, aDG glyco up 0, H9c2 protect 52*, HKDC1 inh -4, PfG6PD inh 54 and Beta2AR agonist -1.
`O=C(CCCN1C(=O)/C(=C/c2ccccc2Cl)SC1=S)NCCCN1CCOCC1` gave UCH37 DUB inh 9, aDG glyco up 1, H9c2 protect -5, HKDC1 inh -1, PfG6PD inh -12 and Beta2AR agonist 0.
Screening CCOc1cc(C=NNC(=O)c2cccnc2)ccc1OC(=O)c1ccco1 returned UCH37 DUB inh 7.
CCC(C)[C@H](NC(=O)NCCC1=CCCCC1)C(=O)OC (stereo not given in full) was read as UCH37 DUB inh 25*, aDG glyco up 0, H9c2 protect -2, HKDC1 inh -3, PfG6PD inh -8 and Beta2AR agonist -3.
CC(C)c1ccccc1NC(=O)COC(=O)c1c2c(nc3ccccc13)CCN(Cc1ccccc1)C2 was read as UCH37 DUB inh -6, aDG glyco up -1, H9c2 protect 66*, HKDC1 inh -4, PfG6PD inh 23 and Beta2AR agonist 12.
`O=C(NCCCN1CCOCC1)c1ccc(S(=O)(=O)Nc2ccccc2)cc1` gave UCH37 DUB inh 2, aDG glyco up 0, H9c2 protect -2, HKDC1 inh -4, PfG6PD inh -17 and Beta2AR agonist 3.
For NC(=Nc1nc2ccccc2o1)NC(=O)c1ccc([N+](=O)[O-])cc1 the results were UCH37 DUB inh 4.
Screening CC(C)(C)C1CCc2c(C(=O)N/N=C/c3cccs3)csc2C1 (stereo not given) returned aDG glyco up 0, H9c2 protect -7, HKDC1 inh 11, PfG6PD inh -16 and Beta2AR agonist 94*.
Screening COC(=O)c1c(C)oc2ccc(N(C(=O)c3ccncc3)S(=O)(=O)c3ccc4ccccc4c3)cc12 returned UCH37 DUB inh 1, aDG glyco up 0, H9c2 protect -26, HKDC1 inh -8, PfG6PD inh -10 and Beta2AR agonist 4.
Screening CC(=O)N1CCN(c2ccccc2NC(=O)c2ccc(-c3cccc([N+](=O)[O-])c3)o2)CC1 returned UCH37 DUB inh 6, aDG glyco up 0, H9c2 protect 79*, HKDC1 inh 4, PfG6PD inh 1 and Beta2AR agonist -1.
For COc1ccc(CCCNC(=O)C2(C)Cc3c(-c4ccc(NC(C)=O)cc4)ccnc3O2)cc1 (stereo not given) the results were aDG glyco up 0 and H9c2 protect 64*.
O=C(c1cc(=O)[nH]c2ccccc12)N1CCN(S(=O)(=O)c2ccc3ccccc3c2)CC1 was read as UCH37 DUB inh -2, aDG glyco up 0, H9c2 protect 103*, HKDC1 inh 3, PfG6PD inh -12 and Beta2AR agonist 0.
Screening Cc1ccc2cc(/C=C/C(=O)c3ccco3)c(Cl)nc2c1 returned UCH37 DUB inh 4, aDG glyco up 0, H9c2 protect -4, HKDC1 inh 18, PfG6PD inh -6 and Beta2AR agonist 56*.
Screening CC1CCCN(c2cc(N(C)CCO)c([N+](=O)[O-])c3nonc23)C1 (stereo not given) returned UCH37 DUB inh 22*, aDG glyco up 0, H9c2 protect 1, HKDC1 inh -1, PfG6PD inh -14 and Beta2AR agonist 10.
CC1(C)C2CC=C(C=Nn3cnnc3)C1C2 (stereo not given) was read as UCH37 DUB inh -1.
Screening O=C(c1ccc2c(c1)[nH]c(=S)n1c3ccccc3nc21)N1CCN(c2ncccn2)CC1 returned UCH37 DUB inh 1, aDG glyco up 0, H9c2 protect -6, HKDC1 inh 2, PfG6PD inh -34 and Beta2AR agonist 62*.
`O=C(O)c1nn(CCOc2ccccc2F)c(=O)c2ccccc12` gave UCH37 DUB inh 1, aDG glyco up 0, H9c2 protect 54*, HKDC1 inh 2, PfG6PD inh 8 and Beta2AR agonist -1.
`CN(C)/C=C(\C#N)c1nc2ccccc2[nH]1` gave UCH37 DUB inh 9, aDG glyco up 0, H9c2 protect -6, HKDC1 inh 7, PfG6PD inh -7 and Beta2AR agonist -9.
